# Assay results from ChEMBL document CHEMBL4689842, “EUbOPEN Chemogenomics Library wave 1” (2021).
# Tests used:
# Assay type in all cases: toxicity, cell-based
# Fibroblast [1] = assay: Multiplex assay against human fibroblast
# Method in brief: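 Cells stained live at seeding with Hoechst33342, BioTracker Green Microtubule Cytoskeleton Dye, MitoTracker Red and Annexin V Alexa Fluor 680 were imaged on a CQ1 microscope at 37°C and 5% CO2 after compound addition. Their classification by CellPathfinder machine-learning gating ran from Hoechst high-intensity objects versus normal cells, to healthy, pyknosed or fragmented nuclei among normal cells, to mitotic or apoptotic among pyknosed cells. Tubulin, mitochondrial-mass and membrane-permeability phenotypes are per cents of healthy-nucleus cells.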
# HEK-293T = assay: Incucyte cell viability with HEK293T; conditions: human, 10 µM, compound concentration 10 uM; also: filed as whole numbers so only -1 and 0 and 1 occur
# Fibroblast [2] = assay: Incucyte cell viability with human fibroblast; conditions: 10 µM, compound concentration 10 uM; also: filed as whole numbers so only -1 and 0 and 1 occur
# U2OS = assay: Incucyte cell viability with U2OS; conditions: human, 10 µM, compound concentration 10 uM; also: filed as whole numbers so only -1 and 0 and 1 occur
# [3] = 24 h, 10 µM, compound concentration 10 uM, replicate 1
# [4] = 24 h, 10 µM, compound concentration 10 uM, replicate 2
# [5] = 48 h, 1 µM, compound concentration 1 uM, replicate 1
# [6] = 48 h, 1 µM, compound concentration 1 uM, replicate 2
# [7] = 48 h, 10 µM, compound concentration 10 uM, replicate 1
# [8] = 48 h, 10 µM, compound concentration 10 uM, replicate 2
# [9] = 6 h, replicate number 1, timepoint 6 hours
# [10] = 12 h, replicate number 1, timepoint 12 hours
# [11] = 18 h, replicate number 1, timepoint 18 hours
# [12] = 24 h, replicate number 1, timepoint 24 hours
compound,measurement,setting,value
CC(C)[C@H](CO)Nc1nc(Nc2cccc(Cl)c2)c2ncn(C(C)C)c2n1 [PURVALANOLA],Population Mitotic Cells (%),Fibroblast [1]; [3],27%
same,Population Normal (%),Fibroblast [1]; [3],79%
same,Population Pyknosed Nuclei (%),Fibroblast [1]; [3],25%
same,Population Tubulin-Different-Phenotype (%),Fibroblast [1]; [3],94%
same,Total Cell Count,Fibroblast [1]; [3],145
same,Population Apoptotic (%),Fibroblast [1]; [4],80%
same,Population Fragmented Nuclei (%),Fibroblast [1]; [4],16%
same,Population Healthy Nuclei (%),Fibroblast [1]; [4],65%
same,Population Hoechst High Intensity Objects (%),Fibroblast [1]; [4],8%
same,Population Membrane Permeable-Phenotype (%),Fibroblast [1]; [4],50%
same,Population Mitochondria Different-Phenotype (%),Fibroblast [1]; [4],100%
same,Population Mitotic Cells (%),Fibroblast [1]; [4],20%
same,Population Normal (%),Fibroblast [1]; [4],91%
same,Population Pyknosed Nuclei (%),Fibroblast [1]; [4],17%
same,Population Tubulin-Different-Phenotype (%),Fibroblast [1]; [4],100%
same,Total Cell Count,Fibroblast [1]; [4],66
same,Population Apoptotic (%),Fibroblast [1]; [5],60%
same,Population Fragmented Nuclei (%),Fibroblast [1]; [5],39%
same,Population Healthy Nuclei (%),Fibroblast [1]; [5],51%
same,Population Hoechst High Intensity Objects (%),Fibroblast [1]; [5],19%
same,Population Membrane Permeable-Phenotype (%),Fibroblast [1]; [5],23%
same,Population Mitochondria Different-Phenotype (%),Fibroblast [1]; [5],4%
same,Population Mitotic Cells (%),Fibroblast [1]; [5],40%
same,Population Normal (%),Fibroblast [1]; [5],80%
same,Population Pyknosed Nuclei (%),Fibroblast [1]; [5],9%
same,Population Tubulin-Different-Phenotype (%),Fibroblast [1]; [5],49%
same,Total Cell Count,Fibroblast [1]; [5],203
same,Population Apoptotic (%),Fibroblast [1]; [6],50%
same,Population Fragmented Nuclei (%),Fibroblast [1]; [6],23%
same,Population Healthy Nuclei (%),Fibroblast [1]; [6],73%
same,Population Hoechst High Intensity Objects (%),Fibroblast [1]; [6],8%
same,Population Membrane Permeable-Phenotype (%),Fibroblast [1]; [6],16%
same,Population Mitochondria Different-Phenotype (%),Fibroblast [1]; [6],0%
same,Population Mitotic Cells (%),Fibroblast [1]; [6],50%
same,Population Normal (%),Fibroblast [1]; [6],91%
same,Population Pyknosed Nuclei (%),Fibroblast [1]; [6],2%
same,Population Tubulin-Different-Phenotype (%),Fibroblast [1]; [6],34%
same,Total Cell Count,Fibroblast [1]; [6],74
same,Population Apoptotic (%),Fibroblast [1]; [7],85%
same,Population Fragmented Nuclei (%),Fibroblast [1]; [7],32%
same,Population Healthy Nuclei (%),Fibroblast [1]; [7],49%
same,Population Hoechst High Intensity Objects (%),Fibroblast [1]; [7],17%
same,Population Membrane Permeable-Phenotype (%),Fibroblast [1]; [7],11%
same,Population Mitochondria Different-Phenotype (%),Fibroblast [1]; [7],79%
same,Population Mitotic Cells (%),Fibroblast [1]; [7],15%
same,Population Normal (%),Fibroblast [1]; [7],82%
same,Population Pyknosed Nuclei (%),Fibroblast [1]; [7],18%
same,Population Tubulin-Different-Phenotype (%),Fibroblast [1]; [7],92%
same,Total Cell Count,Fibroblast [1]; [7],131
same,Population Apoptotic (%),Fibroblast [1]; [8],50%
same,Population Fragmented Nuclei (%),Fibroblast [1]; [8],37%
same,Population Healthy Nuclei (%),Fibroblast [1]; [8],60%
same,Population Hoechst High Intensity Objects (%),Fibroblast [1]; [8],18%
same,Population Membrane Permeable-Phenotype (%),Fibroblast [1]; [8],7%
same,Population Mitochondria Different-Phenotype (%),Fibroblast [1]; [8],59%
same,Population Mitotic Cells (%),Fibroblast [1]; [8],50%
same,Population Normal (%),Fibroblast [1]; [8],81%
same,Population Pyknosed Nuclei (%),Fibroblast [1]; [8],2%
same,Population Tubulin-Different-Phenotype (%),Fibroblast [1]; [8],96%
same,Total Cell Count,Fibroblast [1]; [8],117
same,Growth Rate,HEK-293T; [9],0
same,Growth Rate,HEK-293T; [10],0
same,Growth Rate,HEK-293T; [11],0
same,Growth Rate,HEK-293T; [12],0
same,Growth Rate,"Fibroblast [2]; 0 h, replicate number 1, timepoint 0 hours",0
same,Growth Rate,Fibroblast [2]; [9],0
same,Growth Rate,Fibroblast [2]; [10],0
same,Growth Rate,Fibroblast [2]; [11],0
same,Growth Rate,Fibroblast [2]; [12],0
same,Growth Rate,U2OS; [9],0
same,Growth Rate,U2OS; [10],0
same,Growth Rate,U2OS; [11],0
same,Growth Rate,U2OS; [12],0
